Measurements as given in ChEMBL document CHEMBL4811308, “Design, synthesis and broad spectrum antibreast cancer activity of diarylindoles via induction of apoptosis in aggressive breast cancer cells” (Bioorg Med Chem, 2021).

Legend:
Assay type in all cases: organism-based
[1] = Acute toxicity in Swiss albino mouse assessed as bilirubin level at 5 mg/kg, po administered once and observed for 7 days (reference value: 0.44 +/- 0.06 mg/dl); details: in vivo, 168 h, time 7 day
[2] = Acute toxicity in Swiss albino mouse assessed as hemoglobin level at 5 mg/kg, po administered once and observed for 7 days (reference value: 17.35 +/- 0.3 gm/dl); details: in vivo, 168 h, time 7 day
[3] = Acute toxicity in Swiss albino mouse assessed as effect on response of organism at 5 to 300 mg/kg, po administered once and observed for 7 days; details: in vivo, 168 h, dose 5-300 mg/kg, time 7 day
Method in brief: (§1)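 Acute oral toxicity per OECD guideline 423; mice 20–25 g, 3 male + 3 female per group, acclimatized 7 days at 22 ± 5 °C, 12 h light/dark. Compound dissolved in minimal DMSO, diluted in 0.7% CMC, single oral dose of 5, 50 or 300 mg/kg; controls given vehicle only. Clinical signs checked hourly on dosing day, then daily. Samples and body weights taken on day 7.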

[4] = Acute toxicity in Swiss albino mouse assessed as SGOT level at 300 mg/kg, po administered once and observed for 7 days (reference value: 22.94 +/- 4.04 U/L); details: in vivo, 168 h, time 7 day
[5] = Acute toxicity in Swiss albino mouse assessed as body weight at 300 mg/kg, po administered once and observed for 7 days (reference value: 22.75 +/- 0.93 gm); details: in vivo, 168 h, time 7 day
[6] = Acute toxicity in Swiss albino mouse assessed as relative heart weight at 5 to 300 mg/kg, po administered once and observed for 7 days; details: in vivo, 168 h, dose 5-300 mg/kg, time 7 day; method in brief: as §1
[7] = Acute toxicity in Swiss albino mouse assessed as effect on gait at 5 to 300 mg/kg, po administered once and observed for 7 days; details: in vivo, 168 h, dose 5-300 mg/kg, time 7 day; method in brief: as §1
[8] = Acute toxicity in Swiss albino mouse assessed as mortality at 5 to 300 mg/kg, po administered once and observed for 7 days; details: in vivo, 168 h, dose 5-300 mg/kg, time 7 day; method in brief: as §1
[9] = Acute toxicity in Swiss albino mouse assessed as relative liver weight at 5 to 300 mg/kg, po administered once and observed for 7 days; details: in vivo, 168 h, dose 5-300 mg/kg, time 7 day; method in brief: as §1
[10] = Acute toxicity in Swiss albino mouse assessed as absolute spleen weight at 5 to 300 mg/kg, po administered once and observed for 7 days; details: in vivo, 168 h, dose 5-300 mg/kg, time 7 day; method in brief: as §1
[11] = Acute toxicity in Swiss albino mouse assessed as bilirubin level at 50 mg/kg, po administered once and observed for 7 days (reference value: 0.44 +/- 0.06 mg/dl); details: in vivo, 168 h, time 7 day
[12] = Acute toxicity in Swiss albino mouse assessed as relative spleen weight at 5 to 300 mg/kg, po administered once and observed for 7 days; details: in vivo, 168 h, dose 5-300 mg/kg, time 7 day; method in brief: as §1
[13] = Acute toxicity in Swiss albino mouse assessed as relative lungs weight at 5 to 300 mg/kg, po administered once and observed for 7 days; details: in vivo, 168 h, dose 5-300 mg/kg, time 7 day; method in brief: as §1
[14] = Acute toxicity in Swiss albino mouse assessed as bilirubin level at 300 mg/kg, po administered once and observed for 7 days (reference value: 0.44 +/- 0.06 mg/dl); details: in vivo, 168 h, time 7 day
[15] = Acute toxicity in Swiss albino mouse assessed as absolute liver weight at 5 to 300 mg/kg, po administered once and observed for 7 days; details: in vivo, 168 h, dose 5-300 mg/kg, time 7 day; method in brief: as §1
[16] = Acute toxicity in Swiss albino mouse assessed as SGPT level at 5 mg/kg, po administered once and observed for 7 days (reference value: 12.65 +/- 2.98 U/L); details: in vivo, 168 h, time 7 day
[17] = Acute toxicity in Swiss albino mouse assessed as protein level at 50 mg/kg, po administered once and observed for 7 days (reference value: 2.01 +/- 0.11 mg/ml); details: in vivo, 168 h, time 7 day
[18] = Acute toxicity in Swiss albino mouse assessed as ALP level at 5 mg/kg, po administered once and observed for 7 days (reference value: 123.22 +/- 16.04 U/L); details: in vivo, 168 h, time 7 day
[19] = Acute toxicity in Swiss albino mouse assessed as absolute heart weight at 5 to 300 mg/kg, po administered once and observed for 7 days; details: in vivo, 168 h, dose 5-300 mg/kg, time 7 day; method in brief: as §1
[20] = Acute toxicity in Swiss albino mouse assessed as RBC level at 300 mg/kg, po administered once and observed for 7 days (reference value: 9.21 +/- 0.32 /mm3); details: in vivo, 168 h, time 7 day
[21] = Acute toxicity in Swiss albino mouse assessed as ALP level at 300 mg/kg, po administered once and observed for 7 days (reference value: 123.22 +/- 16.04 U/L); details: in vivo, 168 h, time 7 day
[22] = Acute toxicity in Swiss albino mouse assessed as SGOT level at 50 mg/kg, po administered once and observed for 7 days (reference value: 22.94 +/- 4.04 U/L); details: in vivo, 168 h, time 7 day
[23] = Acute toxicity in Swiss albino mouse assessed as relative kidney weight at 5 to 300 mg/kg, po administered once and observed for 7 days; details: in vivo, 168 h, dose 5-300 mg/kg, time 7 day; method in brief: as §1
[24] = Acute toxicity in Swiss albino mouse assessed as triglyceride level at 300 mg/kg, po administered once and observed for 7 days (reference value: 81.12 +/- 7.75 mg/dl); details: in vivo, 168 h, time 7 day
[25] = Acute toxicity in Swiss albino mouse assessed as hemoglobin level at 300 mg/kg, po administered once and observed for 7 days (reference value: 17.35 +/- 0.3 gm/dl); details: in vivo, 168 h, time 7 day
[26] = Acute toxicity in Swiss albino mouse assessed as cholesterol level at 50 mg/kg, po administered once and observed for 7 days (reference value: 122.05 +/- 8.12 mg/dl); details: in vivo, 168 h, time 7 day
[27] = Acute toxicity in Swiss albino mouse assessed as triglyceride level at 50 mg/kg, po administered once and observed for 7 days (reference value: 81.12 +/- 7.75 mg/dl); details: in vivo, 168 h, time 7 day
[28] = Acute toxicity in Swiss albino mouse assessed as ALP level at 50 mg/kg, po administered once and observed for 7 days (reference value: 123.22 +/- 16.04 U/L); details: in vivo, 168 h, time 7 day
[29] = Acute toxicity in Swiss albino mouse assessed as RBC level at 50 mg/kg, po administered once and observed for 7 days (reference value: 9.21 +/- 0.32 /mm3); details: in vivo, 168 h, time 7 day
[30] = Acute toxicity in Swiss albino mouse assessed as protein level at 300 mg/kg, po administered once and observed for 7 days (reference value: 2.01 +/- 0.11 mg/ml); details: in vivo, 168 h, time 7 day
[31] = Acute toxicity in Swiss albino mouse assessed as albumin at 300 mg/kg, po administered once and observed for 7 days (reference value: 1.62 +/- 0.09 g/dl); details: in vivo, 168 h, time 7 day
[32] = Acute toxicity in Swiss albino mouse assessed as creatinine level at 300 mg/kg, po administered once and observed for 7 days (reference value: 0.11 +/- 0.03 mg/dL); details: in vivo, 168 h, time 7 day
[33] = Acute toxicity in Swiss albino mouse assessed as WBC level at 300 mg/kg, po administered once and observed for 7 days (reference value: 8.55 +/- 2.71 /mm3); details: in vivo, 168 h, time 7 day
[34] = Acute toxicity in Swiss albino mouse assessed as WBC level at 5 mg/kg, po administered once and observed for 7 days (reference value: 8.55 +/- 2.71 /mm3); details: in vivo, 168 h, time 7 day
[35] = Acute toxicity in Swiss albino mouse assessed as hemoglobin level at 50 mg/kg, po administered once and observed for 7 days (reference value: 17.35 +/- 0.3 gm/dl); details: in vivo, 168 h, time 7 day

SMILES | Activity [1] [mg/dL] | Activity [2] [g/dL] | Activity [3] | Activity [4] [U/L] | Activity [5] [g] | Activity [6] | Activity [7] | Activity [8] | Activity [9] | Activity [10] | Activity [11] [mg/dL] | Activity [12] | Activity [13] | Activity [14] [mg/dL] | Activity [15] | Activity [16] [U/L] | Activity [17] [mg/mL] | Activity [18] [U/L] | Activity [19] | Activity [20] [million/mm3] | further results
COc1ccc2c(c1)c(Cc1ccc(OCCN(C)C)cc1)c(-c1cc(OC)c(OC)c(OC)c1)n2Cc1ccc(OCCN(C)C)cc1 | 0.3 | 16.59 | Non-Toxic | 27.73 | 21.88 | Non-Toxic | Non-Toxic | Non-Toxic | Non-Toxic | Non-Toxic | 0.35 | Non-Toxic | Non-Toxic | 0.36 | Non-Toxic | 14.47 | 1.48 | 97.53 | Non-Toxic | 9.45 | Activity [21]: 98.7 U/L; Activity [22]: 21.92 U/L; Activity [23]: Non-Toxic; Activity [24]: 91.2 mg/dL; Activity [25]: 15.96 g/dL; Activity [26]: 121.96 mg/dL; Activity [27]: 91.7 mg/dL; Activity [28]: 106.88 U/L; Activity [29]: 8.72 million/mm3; Activity [30]: 1.93 mg/mL; Activity [31]: 1.94 g/dL; Activity [32]: 0.15 mg/dL; Activity [33]: 5.53 thousands/mm3; Activity [34]: 6.73 thousands/mm3; Activity [35]: 17.01 g/dL
COc1ccc2c(c1)c(Cc1ccc(OC(C)CN(C)C)cc1)c(-c1cc(OC)c(OC)c(OC)c1)n2Cc1ccc(OC(C)CN(C)C)cc1 (stereo not given) | 0.34 | 15.83 | Non-Toxic | 33.25 | 22.75 | Non-Toxic | Non-Toxic | Non-Toxic | Non-Toxic | Non-Toxic | 0.39 | Non-Toxic | Non-Toxic | 0.36 | Non-Toxic | 11.82 | 1.28 | 87.76 | Non-Toxic | 7.96 | Activity [21]: 74.12 U/L; Activity [22]: 33.28 U/L; Activity [23]: Non-Toxic; Activity [24]: 86.58 mg/dL; Activity [25]: 15.54 g/dL; Activity [26]: 108.65 mg/dL; Activity [27]: 83.99 mg/dL; Activity [28]: 84.85 U/L; Activity [29]: 8.67 million/mm3; Activity [30]: 1.66 mg/mL; Activity [31]: 1.53 g/dL; Activity [32]: 0.14 mg/dL; Activity [33]: 5.6 thousands/mm3; Activity [34]: 6.23 thousands/mm3; Activity [35]: 15.21 g/dL
